Assay [1] deals with T1, Fatty-acid amide hydrolase 1 (Rattus norvegicus, UniProt P97612).
T1 sequence (P97612 whole entry): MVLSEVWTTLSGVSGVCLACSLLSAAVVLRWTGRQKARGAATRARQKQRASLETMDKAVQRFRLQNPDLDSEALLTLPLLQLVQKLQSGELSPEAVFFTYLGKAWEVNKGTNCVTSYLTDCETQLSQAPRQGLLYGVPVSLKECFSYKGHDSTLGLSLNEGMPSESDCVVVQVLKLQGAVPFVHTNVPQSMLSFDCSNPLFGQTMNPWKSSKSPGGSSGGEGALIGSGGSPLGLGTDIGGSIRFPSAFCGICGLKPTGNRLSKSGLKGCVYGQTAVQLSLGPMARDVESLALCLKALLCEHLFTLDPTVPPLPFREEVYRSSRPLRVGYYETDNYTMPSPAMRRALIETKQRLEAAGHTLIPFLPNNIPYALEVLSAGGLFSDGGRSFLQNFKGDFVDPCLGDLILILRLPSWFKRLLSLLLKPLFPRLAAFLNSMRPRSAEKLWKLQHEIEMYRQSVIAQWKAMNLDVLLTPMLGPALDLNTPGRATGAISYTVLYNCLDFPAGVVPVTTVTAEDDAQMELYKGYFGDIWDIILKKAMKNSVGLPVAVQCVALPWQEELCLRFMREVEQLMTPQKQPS
Nature of the assay: Inhibition of rat brain FAAH assessed as inhibition of [14C]anandamide hydrolysis. In short, it runs like this: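 Rat brain membranes incubated with [14C]anandamide (6 µM) and increasing compound concentrations in 50 mM Tris–HCl, pH 9, for 30 min at 37 °C. Mixture extracted with 2 volumes CHCl3/CH3OH (2:1). [14C]ethanolamine in the aqueous phase counted by scintillation. IC50 is the mean of n = 3 experiments.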

Assay [2] has as its target Cannabinoid receptor 2 (Homo sapiens, UniProt P34972). Nature of the assay: Displacement of [3H]CP-55940 from human CB2 receptor expressed in HEK cells. The class given is cell-based, HEK293. In outline:
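Preliminary screen at 5, 10 and 25 µM, then a complete displacement curve if binding fell by >50% at 10 µM. IC50 converted to Ki using Cheng–Prusoff. Mean of 3 separate experiments.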

Assay [3] addresses T2, Cannabinoid receptor 1 (Homo sapiens, UniProt P21554). Nature of the assay: (§1) Displacement of [3H]CP-55940 from human CB1 receptor expressed in HEK cells. The class given is cell-based, HEK293. In outline: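 Membranes from HEK cells transfected with human CB1. Screen at 5, 10 and 25 µM, then full dose–response for compounds displacing >50% at 10 µM. […] Ki derived from IC50 by Cheng–Prusoff. Means of n = 3 separate experiments.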
In general terms: Loss of bound radioactivity is the signal in a displacement assay; it reports binding, not function.

Assay [4] has as its target T2, Cannabinoid receptor 1. The description is as §1. It counts as cell-based, HEK293. The source holds these as a separate data set.
For assay [5], the target named is Cannabinoid receptor (Homo sapiens) (UniProt P34972+P21554). Kind of assay: Selectivity for human CB1 receptor over human CB2 receptor. It counts as protein assay.
Chain of Cannabinoid receptor (Homo sapiens) (P21554 whole entry, looked up): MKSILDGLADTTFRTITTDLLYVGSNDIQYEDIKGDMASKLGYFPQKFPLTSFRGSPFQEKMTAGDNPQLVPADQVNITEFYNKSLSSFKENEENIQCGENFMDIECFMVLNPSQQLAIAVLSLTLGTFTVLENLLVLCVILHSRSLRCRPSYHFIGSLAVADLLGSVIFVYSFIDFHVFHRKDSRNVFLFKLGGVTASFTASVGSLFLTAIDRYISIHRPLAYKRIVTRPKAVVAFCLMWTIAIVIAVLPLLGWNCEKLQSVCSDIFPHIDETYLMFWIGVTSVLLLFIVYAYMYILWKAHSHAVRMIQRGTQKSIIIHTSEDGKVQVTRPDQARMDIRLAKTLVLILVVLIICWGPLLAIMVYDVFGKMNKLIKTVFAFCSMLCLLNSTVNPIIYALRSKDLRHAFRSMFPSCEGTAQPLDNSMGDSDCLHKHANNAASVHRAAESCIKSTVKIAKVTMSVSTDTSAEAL
Chain of Cannabinoid receptor (Homo sapiens) (P34972 whole entry, looked up): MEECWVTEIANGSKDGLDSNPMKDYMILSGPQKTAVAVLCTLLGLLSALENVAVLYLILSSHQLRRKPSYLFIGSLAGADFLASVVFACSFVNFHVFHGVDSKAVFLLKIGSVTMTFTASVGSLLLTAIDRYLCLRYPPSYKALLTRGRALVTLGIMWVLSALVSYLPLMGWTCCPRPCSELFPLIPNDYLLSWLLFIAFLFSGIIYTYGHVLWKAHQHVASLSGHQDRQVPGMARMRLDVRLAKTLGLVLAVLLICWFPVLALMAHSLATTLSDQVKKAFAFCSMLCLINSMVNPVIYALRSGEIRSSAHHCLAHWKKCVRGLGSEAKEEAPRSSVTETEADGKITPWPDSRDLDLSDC

T2 sequence (P21554 whole entry): as the sequence (P21554 whole entry, looked up) above
Chain of Cannabinoid receptor 2 (P34972 whole entry): as the sequence (P34972 whole entry, looked up) above

One may read the IC50 as the point on the concentration scale where inhibition reaches its midpoint. As a reminder, the Ki is a measure of affinity in units of concentration, obtained from inhibition or displacement. Higher therefore signals a looser hold on the target. For the compound `CCCCCCc1ccc(OCCCCCCCCCCCC(=O)NC2CC2)cc1O`, the IC50 is greater than 50000 nM in assay [1] and greater than 10000 nM in assay [3]. The Ki in assay [2] worked out at 3940 nM.
Turning to `CCCCCc1cc(O)cc(OCCCCCCCCCCCC(=O)NC2CC2)c1`, the Ki was 750 nM in assay [4] and 310 nM in assay [2]. Moreover, in assay [1], the IC50 was found to be 50000 nM. For the same compound, in assay [5], the Ratio Ki was found to be 2.4.
In the case of `CCCCCc1cc(O)cc(OCCCCCCCCCCC(=O)NCCc2ccc(O)c(O)c2)c1`, the Ki in assay [4] came to 560 nM. The IC50 in assay [2] was greater than 10000 nM.
Regarding `CCCCCc1cc(O)cc(OCCCCCCCCCCC(=O)NCc2ccc(OC)c(O)c2)c1`, the Ki in assay [4] amounted to 2100 nM; in assay [2], 1650 nM. Moreover, the IC50 in assay [1] came out at 10000 nM. In addition, the Ratio Ki in assay [5] worked out at 1.3.
For the compound `CCCCCCc1ccc(OCCCCCCCCCCC(=O)NCc2ccc(OC)c(O)c2)cc1O`, the IC50 in assay [1] is greater than 50000 nM; in assay [2], greater than 10000 nM; in assay [3], greater than 10000 nM. The Ratio Ki in assay [5] was found to be 1.3.
On to `CCCCCCc1ccc(OCCCCCCCC(=O)NCCO)cc1O`, for which the Ki is 190 nM in assay [4] and 2400 nM in assay [2]. Further, the IC50 in assay [1] amounted to 50000 nM. For the same compound, in assay [5], the Ratio Ki was found to be 0.08.
For `CCCCCc1cc(O)cc(OCCCCCCCCCCCC(=O)NCCO)c1`, in that order: 60 nM, 39 nM, greater than 50000 nM and 1.5.
In the same order, the values of `CCCCCc1cc(O)cc(OCCCCCCCCCCC(=O)NCC2CC2)c1` are 510 nM, 80 nM, greater than 50000 nM and 6.4.
In the same order, the values of `CCCCCCc1c(O)cccc1OCCCCCCCC(=O)NCCO` are 260 nM, 3940 nM, 25000 nM and 0.07.
Take `CCCCCCc1ccc(OCCCCCCCC(=O)NC2CC2)cc1O`: the Ki worked out at 56 nM in assay [4] and 280 nM in assay [2]. Besides, the IC50 in assay [1] is greater than 50000 nM. Besides, the Ratio Ki in assay [5] is 0.2.
For the compound `CCCCCc1cc(O)cc(OCCCCCCCC(=O)NCCO)c1`, the Ki in assay [4] stood at 130 nM; in assay [2] it was 390 nM. In addition, the IC50 in assay [1] is greater than 50000 nM.
Regarding `CCCCCCc1ccc(OCCCCCCCCCCC(=O)NCC2CC2)cc1O`, the IC50 in assay [1] was greater than 50000 nM; in assay [3], greater than 10000 nM. The compound further came in with a Ki in assay [2] of 2900 nM.
On to `CCCCCCc1c(O)cccc1OCCCCCCCCCCC(=O)NCc1ccc(OC)c(O)c1`, for which the Ki in assay [4] turned out to be 2820 nM; in assay [2], 2100 nM. In addition, in assay [1], the IC50 was 50000 nM.
Turning to `CCCCCCc1ccc(OCCCCCCCCCCCC(=O)NCCO)cc1O`, the results for the IC50 in assay [1], in assay [2] and in assay [3] were 10000 nM, greater than 10000 nM and greater than 10000 nM, respectively.
Regarding `CCCCCCc1c(O)cccc1OCCCCCCCC(=O)NC1CC1`, the Ki in assay [4] is 310 nM; in assay [2] it was 1800 nM. Also, the IC50 in assay [1] was 50000 nM. Moreover, in assay [5], the Ratio Ki was 0.17.
On to `CCCCCCc1ccc(OCCCCCCCCCCC(=O)NCCc2ccc(O)c(O)c2)cc1O`, for which the IC50 in assay [2] and in assay [3] was greater than 10000 nM each time.
Consider `CCCCCc1cc(O)cc(OCCCCCCCC(=O)NC2CC2)c1`, for which the inhibition constant (Ki) was determined as 16 nM in assay [4] and 39 nM in assay [2]. For the same compound, the IC50 in assay [1] is greater than 50000 nM. In addition, the Ratio Ki in assay [5] was 0.33.

Source of the values: ChEMBL document CHEMBL1143734, “Design, synthesis, binding, and molecular modeling studies of new potent ligands of cannabinoid receptors” (Bioorg Med Chem, 2007).
